Measured values from ChEMBL document CHEMBL1130338, “(E)- and (Z)-7-arylidenenaltrexones: synthesis and opioid receptor radioligand displacement assays” (J Med Chem, 1997).
pKi: −log10 of the molar value.

What was measured:
[1] = biological target: Opioid receptors; mu & delta (UniProt P41143+P35372); assay: Selectivity ratio measured in terms of delta opioid receptor to the mu opioid receptor; format: protein assay; conditions: Cavia porcellus
Mu-type opioid receptor = Mu-type opioid receptor (Cavia porcellus, UniProt P97266); assay: Binding affinity was determined in a crude membrane preparation from guinea pig brain by displacement of [3H]DAMGO from Opioid receptor mu 1; format: cell membranes
Chain of Mu-type opioid receptor (P97266 whole entry): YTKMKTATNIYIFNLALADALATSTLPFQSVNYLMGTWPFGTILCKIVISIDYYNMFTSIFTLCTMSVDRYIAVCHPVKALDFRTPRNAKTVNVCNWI
Outline: (§1)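 Guinea pig brain (less cerebellum) homogenized in 0.05 M Tris pH 7.4, pelleted at 25000g (4 °C, 20 min), stored in 0.32 M sucrose at –70 °C. Diluted 1:60, giving 0.8–1.5 mg protein/mL. Radioligands at 1.0 nM ([3H]DAMGO μ, [3H]DPDPE δ, [3H]U69,593 κ). Test ligand in duplicate at nine concentrations, 1.0–1000 nM. Nonspecific binding with 10 μM naloxone. Incubated 60 min at 25 °C, then filtered and counted. Ki from IC50 via Cheng–Prusoff using KD measured in this homogenate.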

[2] = biological target: Kappa-type opioid receptor (Cavia porcellus, UniProt P41144); assay: Binding affinity was determined in a crude membrane preparation from guinea pig brain by displacement of [3H]U-69593 from Opioid receptor kappa 1; format: cell membranes; outline: as §1
Chain of Kappa-type opioid receptor (P41144 whole entry): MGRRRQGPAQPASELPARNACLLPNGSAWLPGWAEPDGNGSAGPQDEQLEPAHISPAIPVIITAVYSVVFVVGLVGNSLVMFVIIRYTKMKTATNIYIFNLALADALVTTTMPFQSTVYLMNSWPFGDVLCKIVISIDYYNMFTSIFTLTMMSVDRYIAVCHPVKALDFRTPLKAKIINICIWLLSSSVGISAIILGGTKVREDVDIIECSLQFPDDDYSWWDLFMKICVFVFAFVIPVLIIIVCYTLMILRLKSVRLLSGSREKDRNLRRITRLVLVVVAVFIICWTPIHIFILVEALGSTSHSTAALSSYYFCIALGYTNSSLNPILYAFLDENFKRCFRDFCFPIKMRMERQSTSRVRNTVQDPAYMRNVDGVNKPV

Chain of Opioid receptors; mu & delta (P35372 whole entry, looked up): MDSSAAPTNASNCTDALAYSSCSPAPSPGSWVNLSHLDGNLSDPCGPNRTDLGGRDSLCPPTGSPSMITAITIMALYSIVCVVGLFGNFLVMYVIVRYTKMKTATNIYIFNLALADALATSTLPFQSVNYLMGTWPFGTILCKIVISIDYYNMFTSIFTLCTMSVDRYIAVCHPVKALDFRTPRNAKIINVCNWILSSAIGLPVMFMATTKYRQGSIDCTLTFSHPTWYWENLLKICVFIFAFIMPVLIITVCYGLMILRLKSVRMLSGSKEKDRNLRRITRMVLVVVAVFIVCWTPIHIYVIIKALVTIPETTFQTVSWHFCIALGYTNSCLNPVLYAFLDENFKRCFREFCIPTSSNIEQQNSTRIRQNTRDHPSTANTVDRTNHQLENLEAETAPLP
Chain of Opioid receptors; mu & delta (P41143 whole entry, looked up): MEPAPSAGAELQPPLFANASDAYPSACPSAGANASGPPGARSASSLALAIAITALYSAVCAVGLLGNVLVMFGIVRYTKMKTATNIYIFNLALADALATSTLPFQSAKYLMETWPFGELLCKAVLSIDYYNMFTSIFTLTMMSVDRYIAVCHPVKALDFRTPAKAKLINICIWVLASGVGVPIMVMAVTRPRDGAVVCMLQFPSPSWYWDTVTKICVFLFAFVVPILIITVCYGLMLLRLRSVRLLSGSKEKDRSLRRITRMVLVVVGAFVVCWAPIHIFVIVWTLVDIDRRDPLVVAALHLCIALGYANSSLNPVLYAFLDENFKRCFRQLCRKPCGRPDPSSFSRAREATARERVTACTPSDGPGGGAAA

SMILES | Selectivity ratio [1] | pKi (Mu-type opioid receptor) | pKi [2]
O=C1/C(=C/c2cccc3ccccc23)C[C@@]2(O)[C@H]3Cc4ccc(O)c5c4C2(CCN3CC2CC2)[C@H]1O5 | 7.5 | 7.44 | 6.92
O=C1/C(=C/c2c3ccccc3cc3ccccc23)C[C@@]2(O)[C@H]3Cc4ccc(O)c5c4C2(CCN3CC2CC2)[C@H]1O5 | 6.4 | 6.96 | 6.77
O=C1/C(=C\c2ccccc2)C[C@@]2(O)[C@H]3Cc4ccc(O)c5c4[C@@]2(CCN3CC2CC2)[C@H]1O5 | 8.6 | 7.48 | 7.47
O=C1/C(=C/c2ccc(-c3ccccc3)cc2)C[C@@]2(O)[C@H]3Cc4ccc(O)c5c4C2(CCN3CC2CC2)[C@H]1O5 | 0.6 | 7.30 | 6.72
O=C1/C(=C\c2ccc(-c3ccccc3)cc2)C[C@@]2(O)[C@H]3Cc4ccc(O)c5c4C2(CCN3CC2CC2)[C@H]1O5 | 4.2 | 6.68 | 6.40
O=C1/C(=C/c2ccc3ccccc3c2)C[C@@]2(O)[C@H]3Cc4ccc(O)c5c4C2(CCN3CC2CC2)[C@H]1O5 | 0.6 | 7.64 | 7.13
O=C1/C(=C\c2c3ccccc3cc3ccccc23)C[C@@]2(O)[C@H]3Cc4ccc(O)c5c4C2(CCN3CC2CC2)[C@H]1O5 | 14 | 7.47 | 7.00
O=C1/C(=C/c2ccccc2)C[C@@]2(O)[C@H]3Cc4ccc(O)c5c4[C@@]2(CCN3CC2CC2)[C@H]1O5 [BNTX] | 4 | 7.59 | 7.32
CC(C)CN1CCC23c4c5ccc(O)c4O[C@H]2C(=O)/C(=C\c2ccc4ccccc4c2)C[C@@]3(O)[C@H]1C5 | 3 |  | 
O=C1/C(=C\c2cccc3ccccc23)C[C@@]2(O)[C@H]3Cc4ccc(O)c5c4C2(CCN3CC2CC2)[C@H]1O5 | 15 | 7.96 | 7.43
